ChEMBL document CHEMBL2406950, “Replacement of a quinone by a 5-O-acetylhydroquinone abolishes the accidental necrosis inducing effect while preserving the apoptosis-inducing effect of renieramycin M on lung cancer cells” (J Nat Prod, 2013)
Active and inactive are the calls of the source. The calls are words filed in the database; no cut-off is given here.

Key:
NCI-H23 [1] = assay: Induction of apoptosis in human H23 cells at 20 uM after 24 hrs by Hoechst 33342/propidium iodide staining-based fluorescence microscopy; type: functional, cell-based
Method in brief: (§1)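 H23 cells exposed to compound (0–20 μM range) for 24 h at 37 °C, then co-stained 30 min at 37 °C with 10 μM Hoechst 33342 and 10 μM PI. Scored by fluorescence microscopy: condensed or fragmented nuclei counted as apoptotic, PI-positive membrane-damaged cells counted as accidental necrotic. Results given as percentages; means ± SD of three independent experiments.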

[2] = Toxicity in human H23 cells assessed as induction of accidental necrosis at 20 uM after 24 hrs by Hoechst 33342/propidium iodide staining-based fluorescence microscopy; type: cell-based; conditions: nci-h23, 24 h; method in brief: as §1
[3] = Toxicity in human HK2 cells assessed as induction of accidental necrosis at 20 uM after 24 hrs by propidium iodide staining; type: cell-based; conditions: hk-2, 24 h
Method in brief: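 Normal human kidney HK-2 cells exposed to compound at 20 μM for 24 h. Accidental necrotic cells identified by propidium iodide staining and expressed as percentage.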

NCI-H23 [4] = assay: Cytotoxicity against human H23 cells assessed as cell viability at 20 uM after 24 hrs by MTT assay; type: functional, cell-based
Method in brief: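 H23 non-small-cell lung cancer cells (RPMI 1640, 5% FBS, 2 mM L-glutamine) plated at 1.5 × 10^5 cells/mL, grown 24 h at 37 °C, then exposed to compound 24 h at 37 °C. MTT 500 μg/mL added for 4 h; formazan dissolved in DMSO, absorbance read at 570 nm. Viability given as percent of untreated control; at least three replicate cultures.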

NCI-H23 [5] = assay: Induction of intracellular ROS generation in human H23 cells at 20 uM after 6 hrs by DCFH2-DA staining based fluorescence assay; type: functional, cell-based
Method in brief: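 H23 cells seeded 24 h at 37 °C, medium removed, then loaded with DCFH2-DA (10 μM final) in PBS for 30 min at 4 °C. Compound added at 20 μM and incubated 6 h at 37 °C. Fluorescence read on a microplate reader (excitation 480 nm, 530 nm band-pass). Triplicate samples, means ± SD.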

[6] = Induction of intracellular superoxide anion generation in human H23 cells at 20 uM after 6 hrs by DCFH2-DA staining based fluorescence assay in presence of dihydroethidium relative to control; type: cell-based; conditions: nci-h23, 6 h
Method in brief: (§2)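 Seeded cells loaded 30 min at 4 °C with 10 μM probe in PBS: HPF for hydroxyl radical, DHE for superoxide. Then 20 μM compound was added for 0−6 h at 37 °C. Plate fluorescence read at ex 490/515 nm (HPF) and ex 488/610 nm (DHE). Triplicate samples.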

NCI-H23 [7] = assay: Induction of intracellular hydroxyl radical generation in human H23 cells at 20 uM after 6 hrs by DCFH2-DA staining based fluorescence assay in presence of HPF; type: functional, cell-based; method in brief: as §2
NCI-H23 [8] = assay: Induction of intracellular H2O2 generation in human H23 cells at 20 uM after 6 hrs by DCFH2-DA staining based fluorescence assay in presence of sodium pyruvate; type: functional, cell-based
Method in brief: (§3)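 Seeded cells (24 h) loaded 30 min at 4 °C with 10 μM DCFH2-DA in PBS, with or without 1 mM scavenger (NAC, or sodium pyruvate for H2O2). Then 20 μM compound was added and cells incubated 0−6 h at 37 °C. Fluorescence read at ex 480 nm / 530 nm band-pass. Triplicate samples.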

NCI-H23 [9] = assay: Induction of intracellular ROS generation in human H23 cells at 20 uM after 6 hrs by DCFH2-DA staining based fluorescence assay in presence of N-acetylcysteine; type: functional, cell-based; method in brief: as §3
NCI-H23 [10] = assay: Induction of ROS generation in human H23 cells assessed as apoptotic cells at 20 uM after 24 hrs by Hoechst 33342/propidium iodide staining-based fluorescence microscopy in presence of N-acetylcysteine; type: functional, cell-based
Method in brief: (§4)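 Cells plated 24 h, then incubated 1 h at 37 °C with or without 1 mM NAC before 20 μM compound for 24 h. Staining used 10 μM Hoechst 33342 plus 10 μM PI for 30 min at 37 °C. Condensed or fragmented nuclei were scored as apoptotic and PI-stained nuclei as accidental necrotic, by fluorescence microscopy.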

[11] = Induction of accidental necrosis in human H23 cells assessed as loss of membrane integrity at 5 to 20 uM after 24 hrs by trypan blue exclusion assay; type: cell-based; conditions: nci-h23, 24 h
Method in brief: (§5)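 Attached cells exposed 24 h to 0−20 μM were collected into 3% FBS/PBS and fixed in absolute ethanol at −20 °C for 24 h. They were stained 40 min at 37 °C in PI buffer containing RNase A and Triton X-100. Sub-G0 fraction was taken from the flow cytometry DNA histogram. The same cells were stained with trypan blue and counted on an automated counter, with membrane-damaged cells scored as necrotic.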

NCI-H23 [12] = assay: Induction of apoptosis in human H23 cells assessed as accumulation of sub-G0 fraction after 24 hrs by propidium iodide staining-based flow cytometry; type: functional, cell-based; method in brief: as §5
NCI-H23 [13] = assay: Induction of apoptosis in human H23 cells at 1 to 20 uM after 24 hrs by Hoechst 33342/propidium iodide staining-based fluorescence microscopy; type: functional; method in brief: as §1
NCI-H23 [14] = assay: Cytotoxicity against human H23 cells assessed as cell viability after 24 hrs by MTT assay; type: functional, cell-based
Method in brief: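 H23 cells (1.5 × 10^5 cells/mL) grown 24 h at 37 °C in RPMI 1640, then exposed to 0−20 μM compound for 24 h at 37 °C. MTT (500 μg/mL) added for 4 h, formazan dissolved in DMSO, absorbance read at 570 nm. Viability expressed as percent of untreated control; at least three replicate cultures.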

NCI-H23 [15] = assay: Induction of ROS generation in human H23 cells assessed as cell viability at 20 uM after 24 hrs by MTT assay in presence of N-acetylcysteine
[16] = Induction of ROS generation in human H23 cells assessed as accidental necrotic cells at 20 uM after 24 hrs by Hoechst 33342/propidium iodide staining-based fluorescence microscopy in presence of N-acetylcysteine; type: cell-based; conditions: nci-h23, 24 h; method in brief: as §4
[17] = Toxicity in human H23 cells assessed as induction of accidental necrosis at 1 to 20 uM after 24 hrs by Hoechst 33342/propidium iodide staining-based fluorescence microscopy; type: cell-based; conditions: nci-h23, 24 h
Method in brief: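 H23 cells exposed to 0−20 μM compound for 24 h at 37 °C, then stained 30 min at 37 °C with 10 μM Hoechst 33342 and 10 μM PI. PI-stained, membrane-damaged cells were scored as accidental necrotic under a fluorescence microscope.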

Row | Compound | Activity (NCI-H23 [1]) | Activity [2] | Activity [3] | Activity (NCI-H23 [4]) | Activity (NCI-H23 [5]) | Activity [6] | Activity (NCI-H23 [7]) | Activity (NCI-H23 [8]) | Activity (NCI-H23 [9]) | Activity (NCI-H23 [10]) | Activity [11] [%] | Activity (NCI-H23 [12]) | Activity (NCI-H23 [13]) [%] | Activity (NCI-H23 [14]) | Activity (NCI-H23 [15]) | Activity [16] | Activity [17] [%]
1 | C/C=C(/C)C(=O)OC[C@H]1c2c(c(OC(C)=O)c(C)c(OC)c2OC(C)=O)C[C@H]2[C@H]3c4c(c(OC(C)=O)c(C)c(OC)c4OC(C)=O)C[C@@H]([C@H](C#N)N12)N3C | inactive | Non-toxic | Non-toxic | Active | inactive |  |  |  |  |  |  |  |  |  |  |  | 
2 | C/C=C(/C)C(=O)OC[C@H]1c2c(O)c(OC)c(C)c(OC(C)=O)c2C[C@H]2[C@H]3C4=C(C[C@@H]([C@H](C#N)N12)N3C)C(=O)C(C)=C(OC)C4=O |  |  | Non-toxic |  | Active | Non-toxic | inactive | inactive | inactive | Active | 1 | Dose-dependent effect | 46 | Dose-dependent effect | Active |  | 
3 | C/C=C(/C)C(=O)OC[C@H]1C2=C(C[C@H]3[C@H]4C5=C(C[C@@H]([C@H](C#N)N13)N4C)C(=O)C(C)=C(OC)C5=O)C(=O)C(C)=C(OC)C2=O [RENIERAMYCIN M] |  |  | 60% |  | Active | Toxic | inactive | inactive | inactive | Active | 10 | Dose-dependent effect | 51 | Dose-dependent effect | inactive | Non-toxic | 2.5
